Values after ≈ are worked out from the molar mass of the structure shown.
How the values were obtained:
[1] = tested on: Mycolicibacterium smegmatis; experiment: Antibacterial activity against Mycobacterium smegmatis mc2 155 assessed as inhibition of bacterial growth incubated upto 3 weeks hrs by resazurin dye based double-dilution method; type: functional; settings: mc2 155, 504 h
Summary of the method: (§1)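 Double-dilution broth MIC. Media: M. smegmatis, Mueller-Hinton; M. abscessus, 7H9 + 0.05% Tween80 + 0.4% glycerol; mc²6230, 7H9 + 0.05% tyloxapol, 0.5% glycerol, 10% OADC, 0.2% casamino acids, 24 µg/mL pantothenate; other mycobacteria, 7H9 + 0.05% Tween80, 0.4% glycerol, 10% ADC. Inoculum from agar set to 0.5 McFarland, then diluted 1:100.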

[2] = tested on: Mycobacterium avium; experiment: Antibacterial activity against Mycobacterium avium ATCC 25921 assessed as inhibition of bacterial growth incubated upto 3 weeks hrs by resazurin dye based double-dilution method; type: functional; settings: ATCC 25921, 504 h; summary of the method: as §1
[3] = tested on: Mycobacteroides abscessus; experiment: Antibacterial activity against Mycobacterium abscessus ATCC 19977 assessed as inhibition of bacterial growth incubated upto 3 weeks hrs by resazurin dye based double-dilution method; type: functional; settings: ATCC 19977, 504 h; summary of the method: as §1
[4] = target: T1, N-acetyltransferase Eis (Mycobacterium tuberculosis (strain ATCC 25618 / H37Rv), UniProt P9WFK7); experiment: Inhibition of Mycobacterium tuberculosis Eis assessed as Eis-mediated kanamycin acetylation preincubated for 10 mins followed by substrate addition and measured for 2 to 5 mins using acetyl-CoA as substrate in presence of kanamycin by UV-Vis spectroscopy analysis
T1 sequence (P9WFK7 whole entry): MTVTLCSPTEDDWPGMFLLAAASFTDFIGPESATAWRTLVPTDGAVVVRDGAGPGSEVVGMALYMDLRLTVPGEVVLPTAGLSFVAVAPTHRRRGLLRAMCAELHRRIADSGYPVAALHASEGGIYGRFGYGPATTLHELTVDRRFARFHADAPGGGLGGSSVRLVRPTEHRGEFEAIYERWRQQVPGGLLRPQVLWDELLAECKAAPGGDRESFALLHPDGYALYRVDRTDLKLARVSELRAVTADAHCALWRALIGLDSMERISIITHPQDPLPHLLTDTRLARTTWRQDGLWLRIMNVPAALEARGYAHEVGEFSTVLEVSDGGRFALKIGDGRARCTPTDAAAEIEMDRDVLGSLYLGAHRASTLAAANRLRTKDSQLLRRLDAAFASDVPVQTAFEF
Summary of the method: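 Recombinant Eis (1 µM) mixed with KAN (400 µM) in 50 mM Tris-HCl pH 8.0 and preincubated 10 min with 5-fold serially diluted inhibitor (10% DMSO in buffer). Reaction started with AcCoA and DTNB (2 mM each, as added). Absorbance read every 30 s for 20 min. Initial rates (first 2-5 min) fitted to Hill plot for IC50. At least triplicate.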

[5] = tested on: Mycobacterium tuberculosis; experiment: Antibacterial activity against Mycobacterium tuberculosis H37Ra ATCC NRS22 assessed as inhibition of bacterial growth incubated upto 3 weeks hrs by resazurin dye based double-dilution method; type: functional; settings: H37Ra ATCC NRS22, 504 h; summary of the method: as §1
[6] = tested on: Mycobacterium intracellulare; experiment: Antibacterial activity against Mycobacterium intracellulare ATCC 13950 assessed as inhibition of bacterial growth incubated upto 3 weeks hrs by resazurin dye based double-dilution method; type: functional; settings: ATCC 13950, 504 h; summary of the method: as §1
[7] = tested on: Mycobacterium tuberculosis; experiment: Potentiation of kanamycin-induced antibacterial activity against Mycobacterium tuberculosis K204 assessed as kanamycin MIC incubated for 1 day followed by kanamycin addition for 6 days and by Alamar blue assay; type: functional; settings: K204, 168 h, time 7 day
Summary of the method: (§2)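 Mtb in 7H9 + 10% ADC, 0.05% Tween 80, 0.4% glycerol at 37 °C. Inoculum adjusted to OD600 0.2, diluted 1:25. Cells preincubated 24 h at 37 °C with compound (100 µL of 200 µM solution). KAN then added: H37Rv at 2.5 and 1.25 µg/mL; K204 at 10, 5, 2.5, 1.25 µg/mL. Incubated 6 days, AlamarBlue added, colour read at 24 and 48 h. MIC = lowest KAN with no colour change. At least twice in duplicate.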

[8] = tested on: Mycobacterium tuberculosis; experiment: Potentiation of kanamycin-induced antibacterial activity against Mycobacterium tuberculosis H37Rv assessed as kanamycin MIC incubated for 1 day followed by kanamycin addition for 6 days and by Alamar blue assay; type: functional; settings: 168 h, time 7 day; summary of the method: as §2

SMILES | MIC [1] [µM] | MIC [2] [µM] | MIC [3] [µM] | IC50 [4] [µM] | MIC [5] [µM] | MIC [6] [µM] | MIC [7] [µg/mL] | MIC [8] [µg/mL]
CC1CCCCN1CCCOc1ccc(F)cc1 (configuration not stated) | 15.6 (≈ 3.92 µg/mL) | 15.6 (≈ 3.92 µg/mL) | > 62.5 | > 200 | 7.8 (≈ 1.96 µg/mL) | 7.8 (≈ 1.96 µg/mL) |  | 
COc1ccc(C(=O)CCCN2CCC(O)(c3ccc(F)cc3)CC2)cc1 | > 62.5 | > 62.5 | > 62.5 | 42 | > 62.5 | > 62.5 | > 10 | ≤ 1.25
O=C(CCCN1CCC(O)(c2ccc(Cl)cc2)CC1)c1ccccc1 | > 62.5 | 62.5 (≈ 22.4 µg/mL) | > 62.5 | 5.3 | 62.5 (≈ 22.4 µg/mL) | > 62.5 | > 10 | ≤ 1.25
Cc1ccc(S(=O)(=O)N2CCC(O)(c3ccc(Cl)cc3)CC2)cc1 | > 62.5 | > 62.5 | > 62.5 | > 200 | > 62.5 | > 62.5 |  | 
CC(C)c1ccc(C(=O)CCCN2CCC(O)(c3ccc(Cl)cc3)CC2)cc1 | 15.6 (≈ 6.24 µg/mL) | > 62.5 | 31.3 (≈ 12.5 µg/mL) | > 200 | 7.8 (≈ 3.12 µg/mL) | 7.8 (≈ 3.12 µg/mL) |  | 
COc1ccc(C(=O)CCCN2CCC(O)(c3ccc(Br)cc3)CC2)cc1 | > 62.5 | 62.5 (≈ 27 µg/mL) | > 62.5 | 5.6 | 31.3 (≈ 13.5 µg/mL) | > 62.5 | > 10 | ≤ 1.25
O=C(CCCN1CCC(O)(c2ccccc2)CC1)c1ccc(F)cc1 | > 62.5 | > 62.5 | > 62.5 | 0.85 | > 62.5 | > 62.5 |  | 
NNC(=O)c1ccncc1 [ISONIAZID] | 3.9 (≈ 0.535 µg/mL) | 62.5 (≈ 8.57 µg/mL) | > 62.5 |  | ≤ 1 | 3.9 (≈ 0.535 µg/mL) |  | 
O=C(CCCN1CCC(O)(c2ccc(Br)cc2)CC1)c1ccccc1 | > 62.5 | > 62.5 | > 62.5 | 2.2 | 62.5 (≈ 25.1 µg/mL) | > 62.5 | 10 | ≤ 1.25
CC1CC(C)CN(CCCOc2ccc(F)cc2)C1 (configuration not stated) | 62.5 (≈ 16.6 µg/mL) | > 62.5 | > 62.5 | 42 | 62.5 (≈ 16.6 µg/mL) | > 62.5 |  | 
O=C(CCCN1CCC(c2ccc(Cl)cc2)CC1)c1ccc(F)cc1 | > 62.5 | > 62.5 | > 62.5 | 1.1 | 62.5 (≈ 22.5 µg/mL) | 31.3 (≈ 11.3 µg/mL) |  | 
Fc1ccc(OCCCN2CCC(c3ccccc3)CC2)cc1 | > 62.5 | > 62.5 | 62.5 (≈ 19.6 µg/mL) | 14 | 31.3 (≈ 9.81 µg/mL) | 62.5 (≈ 19.6 µg/mL) |  | 
N=C(N)NCCCC(=O)c1ccc(F)cc1 | > 62.5 | > 62.5 | > 62.5 | 1.1 | 31.3 (≈ 6.99 µg/mL) | > 62.5 |  | 
O=C(CCCN1CCC(O)CC1)c1ccc(F)cc1 | > 62.5 | > 62.5 | > 62.5 | 0.69 | > 62.5 | > 62.5 |  | 
Cc1ccc(C(=O)CCCN2CCC(O)(c3ccc(Cl)cc3)CC2)cc1 | 62.6 (≈ 23.3 µg/mL) | > 62.5 | > 62.5 | 100 | 31.3 (≈ 11.6 µg/mL) | > 62.5 |  | 
CC(=O)CCCN1CCC(O)(c2ccc(Cl)cc2)CC1 | > 62.5 | > 62.5 | > 62.5 | 40 | > 62.5 | > 62.5 |  | 
CCc1ccc(C(=O)CCCN2CCC(O)(c3ccc(Cl)cc3)CC2)cc1 | 15.6 (≈ 6.02 µg/mL) | 62.5 (≈ 24.1 µg/mL) | 62.5 (≈ 24.1 µg/mL) | 40 | 15.6 (≈ 6.02 µg/mL) | 15.6 (≈ 6.02 µg/mL) |  | 
O=C(CCCN1CCC(O)(c2ccc(Br)cc2)CC1)c1ccc(Br)cc1 | 31.3 (≈ 15.1 µg/mL) | > 62.5 | > 62.5 | > 200 | 7.8 (≈ 3.75 µg/mL) | > 62.5 | > 10 | ≤ 1.25
O=C(CCCN1CCC(O)(c2ccc(F)cc2)CC1)c1ccc(Br)cc1 | > 62.5 | 62.5 (≈ 26.3 µg/mL) | > 62.5 | 6.6 | 31.3 (≈ 13.2 µg/mL) | 62.5 (≈ 26.3 µg/mL) | 10 | ≤ 1.25
CC1CC(C)CN(CCCC(=O)c2ccc(C(C)(C)C)cc2)C1 (configuration not stated) | 62.5 (≈ 19.7 µg/mL) | 62.5 (≈ 19.7 µg/mL) | 62.5 (≈ 19.7 µg/mL) | 200 | 31.3 (≈ 9.88 µg/mL) | 62.5 (≈ 19.7 µg/mL) |  | 
O=C(CCCN1CCC(O)(c2ccc(F)cc2)CC1)c1ccccc1 | > 62.5 | > 62.5 | > 62.5 | 3.1 | > 62.5 | > 62.5 | 10 | ≤ 1.25
O=C(CCCN1CCCCC1)c1ccc(F)cc1 [PRIMAPERONE] | > 62.5 | > 62.5 | > 62.5 | 0.62 | > 62.5 | > 62.5 |  | 
O=C(CN1CCC(O)(c2ccc(Cl)cc2)CC1)c1ccc(F)cc1 | > 62.5 | > 62.5 | > 62.5 | 100 | > 62.5 | > 62.5 |  | 
O=C(CCCN1CC=C(n2c(=O)[nH]c3ccccc32)CC1)c1ccc(F)cc1 [DROPERIDOL] | > 62.5 | > 62.5 | > 62.5 | 12.2 | 31.3 (≈ 11.9 µg/mL) | > 62.5 |  | 
